This is a sample that favours compounds with a hit; in the whole collection about 3.8% have one here.
KCNK3 block – human KCNK3 channel inhibition, primary screen. CHO-KCNK3 thallium flux, FluxOR fluorescence; stronger effect = lower value. 340,000 compounds, 0.84% hits. O14649. B-score at 10 µM;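 active = B-score under library mean minus 4 SD, starting fluorescence ratio at most library mean plus 5 SD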;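 also: more negative B-score means stronger inhibition of thallium flux through KCNK3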
hERG rescue – compounds protecting human hERG from proarrhythmic drug block. Q12809. CHO-hERG, FluxOR thallium flux, dofetilide IC70 present. activation (rescue from dofetilide block), less the hit threshold, % at 10 µM. 310,000 compounds, 0.51% hits;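 active = activation above the mean of controls blocked by dofetilide plus 5 SD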;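 also: thallium influx through hERG after potassium depolarization seen as dye fluorescence rise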
Kir21 inh – inhibitors of mouse Kir2.1 inward-rectifier potassium channel; 310,000 compounds, 0.85% hits; P35561; HEK293-Kir2.1, FluxOR thallium flux fluorescence; stronger effect = lower value; B-score at 10 µM; AID 1672;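 active = fluorescence ratio B-score at or below minus 3 SD of library scores, with starting-brightness B-score within 2 SD, cut at about -4.2 in these data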;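 also: channel flux triggered by added potassium and thallium sulfate stimulus; B-score of peak minus minimum fluorescence over baseline after thallium stimulus; more negative B-score means stronger Kir2.1 block with less thallium influx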
KCNQ1 pot – potentiates or activates the human KCNQ1 potassium channel. P51787. CHO-K1 KCNQ1, thallium flux FluxOR fluorescence; stronger effect = higher value. B-score at 10 µM. 310,000 compounds, 0.35% hits;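 active = fluorescence ratio B-score, a plate-corrected score, at least three library SD, with initial intensity B-score within 5 SD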
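Doses: Single concentration per compound, DMSO matched to controls | Test system: KCNQ1-transfected CHO-K1 cells | Timing: 90 min dye loading and 20 min compound exposure, both at room temperature | Measured by: Kinetic FluxOR thallium fluorescence, 10-s 1-Hz baseline, 110-s post-stimulus read | Medium: Assay buffer with matched DMSO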
KCNQ1 inh – blocks the human KCNQ1 potassium channel; CHO-K1 KCNQ1, FluxOR thallium flux fluorescence; stronger effect = higher value; B-score at 10 µM; 310,000 compounds, 1.3% hits; AID 2642;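 active = compounds whose thallium flux B-score, printed positive for inhibition, exceeds three library SD while starting fluorescence stays within three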;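 also: channel opened by potassium depolarization with thallium stimulus after 20 min compound exposure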
KCNK9 block – blocks the human KCNK9 two-pore domain potassium channel | Q9NPC2 | HEK293 KCNK9, FluxOR thallium flux fluorescence; stronger effect = lower value | B-score at 10 µM | 310,000 compounds, 1.2% hits | AID 488922;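 active = ratio B-score over 3 SD below the library mean, with starting fluorescence within 5 SD of its mean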;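 also: negative B-score means less thallium flux so channel inhibition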
Target sequence (Q9NPC2 whole entry, looked up, the tested form may be a part): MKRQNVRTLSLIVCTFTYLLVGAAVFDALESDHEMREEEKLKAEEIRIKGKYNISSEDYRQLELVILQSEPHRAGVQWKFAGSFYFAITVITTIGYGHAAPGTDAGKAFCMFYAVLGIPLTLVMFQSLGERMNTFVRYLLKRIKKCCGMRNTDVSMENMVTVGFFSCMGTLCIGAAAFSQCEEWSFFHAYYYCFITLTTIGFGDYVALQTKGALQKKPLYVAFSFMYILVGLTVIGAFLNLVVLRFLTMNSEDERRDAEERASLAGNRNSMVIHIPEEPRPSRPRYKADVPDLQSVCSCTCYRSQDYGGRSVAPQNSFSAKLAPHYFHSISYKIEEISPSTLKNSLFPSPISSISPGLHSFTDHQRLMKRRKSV
A number is an active result; n = inactive; x = no result given.

SMILES	KCNK3 block	hERG rescue	Kir21 inh	KCNQ1 pot	KCNQ1 inh	KCNK9 block
CC(Nc1ncnc2ccccc12)c1ccccc1 (centres undefined)	n	n	n	n	6	n
CCc1ccccc1NS(=O)(=O)c1cccc2nsnc12	n	n	-5.4	n	n	n
O=C(NC(=S)Nc1ccccc1N1CCOCC1)c1ccc(-c2ccccc2F)o1	n	n	n	13	n	n
O=C(CSc1nc2[nH]ncc2c(=O)n1-c1ccccc1)NCCc1ccccc1	n	n	n	n	n	n
CCN=C1SC(C(=O)Nc2cccc(Br)c2)CC(=O)N1CC (centres undefined)	n	n	n	n	n	-7.09
Cc1cccc(Nc2c3c(nc4ccccc24)CCC3)c1	n	n	-6	n	n	n
OCCOCCN1CCN(C2=Nc3ccccc3Sc3ccccc32)CC1	n	x	n	n	n	n
CCCn1nc(NC(=O)COC)c2cc3cc(C)ccc3nc21	n	n	n	n	n	n
CCOc1cccc(CNCCO)c1OCc1ccc(Cl)cc1Cl	n	n	-6.1	n	n	n
CCOC(=O)c1c(N)sn(-c2ccccc2)c1=S	n	n	n	n	n	n
CC(C)C(NC(=O)c1ccco1)C(=O)OCC(=O)Nc1ccc(C(N)=O)cc1 (centres undefined)	n	n	n	n	n	n
FC(F)Sc1ccc(NC(=S)NC(c2ccccc2)c2ccccc2)cc1	n	n	n	n	11	n
COc1ccc(C(=O)Nc2cccc(OC(=O)c3ccc(C)c(C)c3)c2)cc1	n	n	n	n	6	n
CCOc1ccccc1OCC(=O)OC(C)C(=O)Nc1ncc(Cl)cc1Cl (centres undefined)	n	x	x	x	x	x
O=C(Nc1nccs1)c1ncc(Cl)c(Cl)c1Cl	n	n	n	n	n	n
CCOc1ccc(/C=C/[N+](=O)[O-])c2ccccc12	n	n	-8.3	n	n	n
COc1ccc(CN(C)C(=O)c2cc(S(=O)(=O)N3CCOCC3)ccc2N2CCCC2)cc1	n	n	n	n	n	n
Cn1cccc1/C=N/n1c(-c2ccc(C(C)(C)C)cc2)n[nH]c1=S	n	n	n	n	n	-7.7
Cc1oc2c(cc(NS(=O)(=O)c3ccc(C(C)C)cc3)c3ccccc32)c1C(=O)O	n	n	n	n	9	n
COc1ccc(CCNc2c([N+](=O)[O-])ncn2C)cc1OC	n	n	n	n	n	n
CCCCn1c(C)cc(C)c(S(=O)(=O)c2ccccc2C)c1=O	n	n	n	n	n	n
N#Cc1c[nH]n2c(=O)c3c(nc12)CCCC3	x	5.4	n	n	n	n
O=C(COc1ccc(C(=O)NCC2CCCO2)cc1)Nc1cccc(C(F)(F)F)c1 (centres undefined)	n	n	n	n	n	n
CCn1nc(C)cc1-c1nnc(Sc2ncc([N+](=O)[O-])s2)n1C	n	n	n	n	11	n
Cc1oc2ccc(NS(=O)(=O)c3ccc(C(C)(C)C)cc3)cc2c1C(=O)Nc1ccccc1	n	n	n	n	n	n
SMILES	KCNK3 block	hERG rescue	Kir21 inh	KCNQ1 pot	KCNQ1 inh	KCNK9 block
Cc1ccc(-n2cc(CN3CCN(c4ccccn4)CC3)c(-c3ccc(F)cc3)n2)cc1	n	n	n	n	6	n
CCC(=O)OCCNc1cc(Sc2nc3ccccc3s2)c2nonc2c1[N+](=O)[O-]	n	n	n	n	6	n
CCCCn1c(N)c(C(=S)NC(=O)CC(C)(C)C)c(=O)n(C)c1=O	n	24.7	n	18	n	n
CCCn1c(=S)[nH]c2sc3c(c2c1=O)CCCC3	n	47.6	n	43	n	n
O=C(Cn1c(=O)oc2cc(S(=O)(=O)N3CCc4ccccc43)ccc21)NC1CCCC1	n	n	n	n	n	-8.8
COc1ccccc1/C=N/NC(=O)CC(=O)NCCc1ccccc1	n	n	n	n	n	n
CCC(=O)N1N=C(c2cccs2)CC1c1ccc(C)cc1 (centres undefined)	n	5.1	n	n	n	n
COc1ccccc1NS(=O)(=O)c1ccc(OC)c(OC)c1	n	n	n	n	n	n
NC(=O)C1CCCN1 (centres undefined)	n	n	n	n	n	n
CC(C)(C)NC(=O)CSc1nc2cccnc2n1C1CCCCC1	n	n	n	n	n	n
COc1ccc(NC(=O)CSC2=C(C#N)C(c3ccco3)C(C(=O)Nc3nc4ccccc4s3)=C(C)N2)cc1 (centres undefined)	n	n	n	n	n	n
CC(C)C(=O)Nc1ncc(C(F)(F)F)cc1Cl	n	n	n	n	n	n
CCCc1nn(C)c(C(N)=O)c1[N+](=O)[O-]	n	n	n	n	n	n
C=CC[C@H](CC(=O)NCCO)C(=O)N[C@H](COC(=O)[C@H](CC=C)CC(=O)OC(C)(C)C)Cc1c[nH]c2ccccc12	n	x	x	x	x	x
COCC(C)n1c(=O)sc2ccccc2c1=O (centres undefined)	n	n	n	n	n	n
Cc1ccc2c(SCC(=O)NCc3ccco3)nc(-c3ccc(F)cc3)nc2c1	n	n	n	n	n	n
COc1cc(/C=C2/C(=O)NN(c3cccc(F)c3)C2=O)ccc1OC(=O)c1ccco1	n	n	-9.8	n	n	n
CCSc1nnc([C@H](Cc2ccccc2)NC(=O)OC(C)(C)C)o1	n	n	n	n	n	n
Cc1cccc(OCCNC(=O)c2ccc(Oc3ccc(C(F)(F)F)cc3[N+](=O)[O-])cc2)c1	-9.5	n	n	n	6	n
CN(C(=O)CSc1nc2ccccc2n1C)C1CCS(=O)(=O)C1 (centres undefined)	n	x	x	x	x	x
O=C1CSC(=S)N1/N=C/c1ccc(O)c(O)c1O	n	n	n	n	n	n
COC(=O)[C@H]1[C@@H](C)N(CCc2cc(OC)c(OC)c(OC)c2)C(=O)N[C@H]1c1ccccc1	n	n	n	n	n	n
CCOc1ccccc1Cn1c(=O)oc2ccc(C)cc21	n	x	x	x	x	x
CCOc1ccc(S(=O)(=O)N2CCCC(C(=O)NCc3cccnc3)C2)cc1 (centres undefined)	n	n	n	n	n	n
O=C(Cc1ccc(F)cc1)Nc1ccccc1Sc1ccccc1	n	n	-6.3	n	n	n
SMILES	KCNK3 block	hERG rescue	Kir21 inh	KCNQ1 pot	KCNQ1 inh	KCNK9 block
CC(C)c1nc2sc3ccccc3c(=O)c2c(=O)n1Cc1ccccc1	n	n	n	n	6	n
COc1ccc(-c2csc(=Nc3c(C)n(C)n(-c4ccccc4)c3=O)n2C(C)(C)C)cc1	n	5.1	n	n	n	n
Cn1c(=NC(=O)c2ccccc2[N+](=O)[O-])sc2cccc(F)c21	n	n	n	n	n	n
COc1cccc(OC)c1OCCCCCc1c(C)n[nH]c1C	n	n	-4.46	n	n	n
N#Cc1ccsc1NC(=O)CN1CCN(c2ccccc2)CC1	n	8.6	n	n	n	n
O=C(NC1CC1)c1ccc2c(c1)C1C3CCC(C3)C1C(c1ccccc1)N2 (centres undefined)	n	5.2	n	n	n	n
Cc1cc(C)c2c(=O)n(CC(=O)NCCCN3CCN(c4ccccc4F)CC3)sc2n1	x	n	-5.53	n	n	n
Cc1cc2nc(-c3ccc(SCc4ccccc4C#N)nc3)[nH]c2cc1C	n	n	n	n	7	n
COc1ccccc1NC(=O)c1ccc(S(=O)(=O)N2CCCC(C)C2)cc1 (centres undefined)	n	n	n	n	n	n

Screening results: PubChem, Johns Hopkins Ion Channel Center
